Read-outs that look alike come from different tables or passages of the source.
How the values were obtained:
COX-1 [1] = conditions: cited from earlier work
COX-2 [2] = conditions: read-out: IC50 COX-2 monkey; cited from earlier work
COX-1 [3] = conditions: cited from earlier work; remark: listed apart in the source
COX-1 [4] = conditions: cited from earlier work; for IC50: read-out: IC50 COX-1 monkey
COX-1 [5] = biological target: T1, COX-1 (Macaca mulatta, UniProt F6S984); experiment: kinetic modeling of PET data; assay type: in vivo, rhesus monkey; conditions: for VND of [11C]PS13 (x-axis intercept of Lassen plot), by blocker experiment: PS13 1 mg/kg or KTP-Me 3 mg/kg as blocker; for reduction of [11C]PS13 brain regional VT values by preadministration: KTP-Me 3 mg/kg, MC1 0.3 mg/kg i.v.
T1 sequence (F6S984 25-599): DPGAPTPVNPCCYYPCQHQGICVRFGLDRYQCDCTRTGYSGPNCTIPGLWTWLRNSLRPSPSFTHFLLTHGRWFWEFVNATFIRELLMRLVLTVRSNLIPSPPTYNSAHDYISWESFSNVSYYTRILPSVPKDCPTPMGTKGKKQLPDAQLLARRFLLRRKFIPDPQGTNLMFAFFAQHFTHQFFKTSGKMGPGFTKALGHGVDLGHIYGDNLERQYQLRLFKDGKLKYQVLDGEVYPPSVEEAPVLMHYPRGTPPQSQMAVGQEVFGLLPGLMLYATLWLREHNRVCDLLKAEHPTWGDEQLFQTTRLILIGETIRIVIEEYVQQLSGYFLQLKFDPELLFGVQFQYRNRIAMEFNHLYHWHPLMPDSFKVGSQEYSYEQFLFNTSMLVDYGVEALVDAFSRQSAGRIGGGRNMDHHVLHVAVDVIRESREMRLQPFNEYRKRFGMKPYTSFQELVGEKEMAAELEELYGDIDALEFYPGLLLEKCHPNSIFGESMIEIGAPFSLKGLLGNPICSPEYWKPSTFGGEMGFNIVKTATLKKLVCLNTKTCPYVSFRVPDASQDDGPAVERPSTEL
Outline: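 Each baseline scan was followed >3 h later by a blocking scan, with blocker given as an i.v. bolus 5–10 min before radioligand. Femoral arterial samples were taken every 15 s to 120 s, then at 3–120 min, and parent radioligand was measured by reversed-phase radio-HPLC. VT was estimated by voxel-level Logan analysis, uncorrected for blood volume, with identifiability as % SE. A Lassen plot of regional VT gave occupancy from its slope and VND from its x-intercept.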

COX-1 [6] = biological target: T1, COX-1; experiment: paired baseline/preblock PET experiments with [11C]PS13 in rhesus monkey; assay type: in vivo, rhesus monkey (Macaca mulatta); conditions: for whole-brain radioactivity of [11C]PS13 after administration of blocker: 45 min after radioligand, PS13 1 mg/kg, KTP-Me 3 mg/kg i.v.; for peak whole-brain radioactivity of [11C]PS13 after administration of blocker: blocker i.v. before [11C]PS13: PS13 1 mg/kg, KTP-Me 3 mg/kg, MC1 0.3 mg/kg; for decline of whole-brain radioactivity from peak / radioactivity in whole brain: 45 min after injection
Outline: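 Male rhesus monkeys (7.5–12.8 kg) received an i.v. bolus of radioligand (212 ± 37 MBq; 114 ± 74 GBq/μmol) over 1 min. A baseline scan was followed more than 3 h later by a blocking scan, with inhibitor given i.v. minutes before radioligand. Scans were corrected for attenuation and scatter, and frames ran from 30 s to 10 min. Whole-brain (gray matter) time–activity curves were expressed as SUV.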

[7] = radioligand stability in monkey whole blood and plasma in vitro; assay type: in vitro ADME; conditions: monkey whole blood or plasma, 30 min, room temperature
Outline: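 Formulated radioligand was incubated with monkey whole blood or plasma at room temperature for at least 30 min. Blood was lysed with water, and samples were deproteinized with acetonitrile and centrifuged at 10 000g. Supernatants were analysed by reversed-phase radio-HPLC, and precipitates were γ-counted for extraction efficiency. Stability was taken as the % unchanged radioligand divided by radiochemical purity.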

[8] = plasma free fraction by ultrafiltration, pooled human plasma; assay type: in vitro ADME; conditions: pooled (standard) human plasma
Outline: (§1)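 Free fraction was measured in triplicate by ultrafiltration through membrane filters, with filtrate radioactivity read by γ-counting. Plasma was venous plasma from each monkey, or pooled human arterial plasma stored at −80 °C. The human plasma served as the standard for normalization across studies.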

[9] = baseline PET brain time-activity curves in rhesus monkey; assay type: in vivo, rhesus monkey (Macaca mulatta); conditions: for decline of whole-brain radioactivity from peak / radioactivity concentration in whole brain: at 85 min; for peak radioactivity concentration in whole brain / time of peak radioactivity concentration in whole brain: i.v. radioligand
Outline: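 Male rhesus monkeys (7.5–12.8 kg) were given ketamine (10 mg/kg i.m.) and kept on 1.6% isoflurane, head in a stereotaxic frame, and imaged on a microPET Focus 220. Radioligand (212 ± 37 MBq) in saline-ethanol 90:10 was given as an i.v. bolus over 1 min. The 120 min acquisition was reconstructed by FORE/2D FBP with attenuation, scatter and decay correction and coregistered to an MRI template. Regional gray-matter curves were expressed as SUV.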

[10] = log D by partition between n-octanol and sodium phosphate buffer; assay type: physicochemical; conditions: n-octanol / sodium phosphate buffer 0.15 M, pH 7.4
Outline: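 Radioligand partitioned between n-octanol and 0.15 M sodium phosphate buffer, pH 7.4. Radioactivity in each phase counted by γ-counter. Buffer-phase radioactivity corrected for parent fraction by reversed-phase radio-HPLC on a C18 column.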

[11] = radiometabolite analysis of monkey plasma after i.v. radioligand; assay type: in vivo, rhesus monkey
[12] = plasma free fraction by ultrafiltration, monkey plasma; assay type: in vitro ADME
Outline: as §1

COX-2 [13] = conditions: read-out: IC50 COX-2 human; cited from earlier work
[14] = cited from earlier work
[15] = baseline of the paired experiment using KTP-Me
[16] = baseline of the paired experiments using PS13
[17] = baseline of the paired experiment with MC1

Molecule: C[C@@H](C(=O)O)c1cccc(C(=O)c2ccccc2)c1 (single isomer, unassigned) [R-enantiomer of KTP]
- potency for inhibiting COX-1 (COX-1 [1]): negligible potency

Molecule: C[C@H](C(=O)O)c1cccc(C(=O)c2ccccc2)c1 [KTP, (S)-ketoprofen, reference compound]
- IC50 (COX-2 [2]): 400 nM
- IC50 (COX-1 [3]; read-out: IC50 COX-1 human): 20 nM
- IC50 (COX-1 [3]; read-out: IC50 for inhibiting human COX-1): 47 nM
- IC50 (COX-1 [4]): 1 nM

Molecule: COC(=O)[C@@H](C)c1cccc(C(=O)c2ccccc2)c1 [KTP-Me, (S)-ketoprofen methyl ester, reference compound]
- VND of [11C]PS13 (x-axis intercept of Lassen plot), by blocker experiment (COX-1 [5]): 1.8 mL/cm^3
- COX-1 occupancy (slope of Lassen plot) (COX-1 [5]; PS13 1 mg/kg, KTP-Me 3 mg/kg i.v., radioligand [11C]PS13): 72 ± 4%
- whole-brain radioactivity of [11C]PS13 after administration of blocker (COX-1 [6]): 1.09 SUV
- peak whole-brain radioactivity of [11C]PS13 after administration of blocker (COX-1 [6]): 4.14 SUV

Molecule: COc1cc(NCc2cccs2)nc(-c2ccc(S(C)(=O)=O)cc2)n1 [MC1, 6-methoxy-2-(4-(methylsulfonyl)phenyl)-N-(thiophen-2-ylmethyl)pyrimidin-4-amine, reference compound]
- fold lower potency for inhibiting COX-1 than COX-2 (COX-1 [3]; human): > 1000 fold
- reduction of [11C]PS13 brain regional VT values by preadministration (COX-1 [5]; PS13 1 mg/kg): no effect
- fold lower potency for inhibiting COX-1 than COX-2 (COX-1 [4]; monkey): > 1000 fold
- time of peak brain radioactivity of [11C]PS13 after administration of blocker (COX-1 [6]; MC1 0.3 mg/kg i.v.): 3.5 min
- peak whole-brain radioactivity of [11C]PS13 after administration of blocker (COX-1 [6]): 4.86 SUV

Molecule: COc1ccc(-c2nc(OCC(F)(F)F)nn2-c2ccc(OC)cc2)cc1 [PS13, 1,5-bis(4-methoxyphenyl)-3-(2,2,2-trifluoroethoxy)-1H-1,2,4-triazole]
- VND of [11C]PS13 (x-axis intercept of Lassen plot), by blocker experiment (COX-1 [5]): 2.5 mL/cm^3
- reduction of [11C]PS13 brain regional VT values by preadministration (COX-1 [5]; PS13 1 mg/kg): about 55%
- receptor occupancy at 1 mg/kg (COX-1 [5]; rhesus monkey, iv, read-out: COX-1 occupancy (slope of Lassen plot)): 87 ± 4%
- whole-brain radioactivity of [11C]PS13 after administration of blocker (COX-1 [6]): 1.11 SUV
- peak whole-brain radioactivity of [11C]PS13 after administration of blocker (COX-1 [6]): 3.60 SUV

Molecule: COc1ccc(-c2nc(OCF)nn2-c2ccc(OC)cc2)cc1 [[^2H2,^18F]PS2]
- IC50 (COX-2 [2]): > 1000 nM
- IC50 (COX-1 [3]; read-out: IC50 COX-1 human): 4 ± 2 nM
- IC50 (COX-1 [4]): 3.6 ± 1 nM

Molecule: [2H]C([2H])([18F])Oc1nc(-c2ccc(OC)cc2)n(-c2ccc(OC)cc2)n1 [[^2H2,^18F]PS2]
- radiochemical stability [7]: > 99%
- human fP (n = 3) [8]: 0.021 ± 0.000
- decline of whole-brain radioactivity from peak [9]: 74%
- radioactivity concentration in whole brain [9]: 1.05 SUV
- peak radioactivity concentration in whole brain ([9]; rhesus monkey): 4.11 SUV
- time of peak radioactivity concentration in whole brain ([9]; rhesus monkey): 7 min
- radioactivity in skull on brain image (radiodefluorination) ([9]; rhesus monkey): uptake of radioactivity in skull
- log D (n = 6) [10]: 3.26 ± 0.01
- radioactivity in plasma that was parent radioligand ([11]; by about 25 min after i.v. injection): 50%
- monkey fP (n = 3) [12]: 0.039 ± 0.001

Molecule: COc1ccc(-c2nc(OC)nn2-c2ccc(OC)cc2)cc1 [[^11C]PS1]
- IC50 (COX-2 [2]): > 1000 nM
- IC50 (COX-1 [3]; read-out: IC50 COX-1 human): 5 ± 5.2 nM
- IC50 (COX-2 [13]): > 1000 nM
- IC50 (COX-1 [4]): 4.6 ± 1.3 nM

Molecule: COc1ccc(-c2nc(O[11CH3])nn2-c2ccc(OC)cc2)cc1 [[^11C]PS1]
- radiochemical stability [7]: > 99%
- human fP (n = 3) [8]: 0.036 ± 0.001
- decline of whole-brain radioactivity from peak [9]: 85%
- radioactivity concentration in whole brain [9]: 0.62 SUV
- peak radioactivity concentration in whole brain ([9]; rhesus monkey): 4.26 SUV
- time of peak radioactivity concentration in whole brain ([9]; rhesus monkey): 1.75 min
- log D (n = 6) [10]: 3.29 ± 0.00
- monkey fP (n = 3) [12]: 0.042 ± 0.001

Molecule: COc1ccc(-c2nc(OCC(F)(F)F)nn2-c2ccc(OC)cc2)cc1 [[^11C]PS13, [^11C]1,5-bis(4-methoxyphenyl)-3-(2,2,2-trifluoroethoxy)-1H-1,2,4-triazole]
- radiochemical stability [7]: > 99%
- human fP (n = 3) [8]: 0.002 ± 0.000
- decline of whole-brain radioactivity from peak [9]: 54%
- log D (n = 6) [10]: 4.26 ± 0.04
- radioactivity in plasma represented by each species ([11]; 90 min after i.v. injection of [11C]PS13, radio-HPLC): 48.9%
- radioactivity in plasma represented by unchanged radioligand ([11]; at 90 min, baseline and self-block experiments): about 50%
- monkey fP (n = 3) [12]: 0.011 ± 0.001
- identifiability (SE) of VT (COX-1 [5]; all examined brain regions, Logan graphical analysis): 0.1–1.8%
- radioactivity uptake in brain specifically bound to COX-1 (COX-1 [5]; pharmacological preblock experiments, monkey): about 55%
- decline of whole-brain radioactivity from peak (COX-1 [6]; [15]): 43%
- radioactivity in whole brain (COX-1 [6]; [15]): 1.65 SUV
- decline of whole-brain radioactivity from peak (COX-1 [6]; [16]): 36%
- radioactivity in whole brain (COX-1 [6]; [16]): 1.88 SUV
- peak radioactivity in whole brain (COX-1 [6]; [15]): 2.90 SUV
- peak uptake of radioactivity in brain (COX-1 [6]; [17]): 3.73 SUV
- time of peak uptake of radioactivity in brain (COX-1 [6]; [17]): 3.5 min
- peak radioactivity in whole brain (COX-1 [6]; [16]): 2.92 SUV

Molecule: [^11C]-Ketoprofen [[^11C]KTP]
- brain penetrance [14]: poorly brain-penetrant

— article PMC6371780 (ACS chemical neuroscience, 2018)
